Measurements as given in PMC3068019 (EMBO Molecular Medicine, 2010).

Assays:
[1] = test system: PGC-1α mRNA, Q111 striatal cells; assay: PGC-1α mRNA by quantitative RT-PCR, Q111 cells; format: cell-based, mouse
Summary of the method: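 Total RNA (2 µg) from Q7/Q111 striatal cells, run either by TaqMan one-step RNA-to-Ct or by Superscript III reverse transcription followed by TaqMan gene expression assays on real-time PCR. Quantified by the delta-delta CT method, normalised to 18S […].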

PGC-1α = conditions: ref Milnerwood et al, 2010; Okamoto et al, 2009; cited from earlier work
glutathione = conditions: ref Mao et al, 2006; cited from earlier work
HD model mice = conditions: ref Karpuj et al, 2002; Fox et al, 2004; cited from earlier work
Q111 cells = assay: 3-NP toxicity, LIVE/DEAD viability assay, Q111 cells; format: cell-based, mouse
Caspase = conditions: ref Bailey & Johnson, 2006; Jeitner et al, 2005; cited from earlier work
DNAJB10 = conditions: ref Karpuj et al, 2002; cited from earlier work
BDNF = conditions: ref Borrell-Pages et al, 2006; cited from earlier work
[2] = test system: DNAJ (HSJ1b), striatal neurons; conditions: ref Borrell-Pages et al, 2006, cited from earlier work
Caenorhabditis elegans = conditions: ref Borrell-Pages et al, 2006; cited from earlier work

CC(/C=C/C(=O)NO)=C\[C@@H](C)C(=O)c1ccc(N(C)C)cc1 [TSA, Trichostatin A]
effect on PGC-1α mRNA levels [1]: increased the mRNA levels of PGC-1α

CC12CC3CC(C)(C1)CC(N)(C3)C2 [memantine]
transcriptional dysregulation of PGC-1α induced by extrasynaptic glutamate (PGC-1α): appears to prevent transcriptional dysregulation of PGC-1α

NCCSSCCN [cystamine]
glutathione levels (glutathione): increases levels of the versatile antioxidant glutathione
neuroprotection in HD models (HD model mice): neuroprotective
protection against 3-NP toxicity (Q111 cells; not shown, cell line not stated): protect against 3-NP toxicity
caspase inhibition (Caspase): caspase inhibition
DNAJB10 in treated mice (DNAJB10): increased

NCCS [cysteamine]
trafficking of BDNF (BDNF): enhanced
DNAJB10 levels [2]: normalize DNAJB10 levels
DNAJ (HSJ1b) transcription and protein levels ([2]; striatal neurons in vitro): increased
protection of worms from toxic effects of mhtt (Caenorhabditis elegans): protected worms

O=C(O)CC[N+](=O)[O-] [3-NP, 3-nitropropionic acid]
toxicity of 3-NP, Q111 compared with Q7 cells (Q111 cells; 3-NP 10 mM for 48 h): more toxic to Q111 cells than to Q7 cells

CCCC(=O)O [NaBu, Sodium butyrate]
effect on PGC-1α mRNA levels [1]: increased the mRNA levels of PGC-1α
